Laboratory results published in ChEMBL document CHEMBL1155878, “Substituted 6-phenyl-2-naphthols. Potent and selective nonsteroidal inhibitors of 17beta-hydroxysteroid dehydrogenase type 1 (17beta-HSD1): design, synthesis, biological evaluation, and pharmacokinetics” (J Med Chem, 2008).
The source made the active and inactive calls. The rule behind the calls is not given here.

Assays:
[1] = molecular target: T1, 17-beta-hydroxysteroid dehydrogenase type 1 (Homo sapiens) (UniProt P14061); assay: Inhibition of human placental 17beta-HSD1 assessed as conversion of [3H]estrone to [3H]17beta-estradiol at 1 uM
T1 sequence (whole entry): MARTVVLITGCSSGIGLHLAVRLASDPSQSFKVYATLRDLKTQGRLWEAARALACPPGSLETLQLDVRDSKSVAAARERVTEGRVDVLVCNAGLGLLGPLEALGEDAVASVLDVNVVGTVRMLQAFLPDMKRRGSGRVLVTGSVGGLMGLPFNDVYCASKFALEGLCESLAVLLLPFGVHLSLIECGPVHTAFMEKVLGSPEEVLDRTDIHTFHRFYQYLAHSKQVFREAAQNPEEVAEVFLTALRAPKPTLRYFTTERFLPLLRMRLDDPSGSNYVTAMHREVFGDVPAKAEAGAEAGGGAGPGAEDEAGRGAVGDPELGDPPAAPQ
How it was run: (§1)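 Cytosolic enzyme from human placenta, purified by ammonium sulfate precipitation, with NADH 500 µM. Incubated at 37 °C in 50 mM phosphate buffer with 20% glycerol and 1 mM EDTA, 1% DMSO final. Started with [3H]E1 (500 nM final) and stopped with HgCl2 after 10 min. Ether extraction, then HPLC with radioflow detection of E1/E2. Result is % inhibition = 100 − % conversion, from ≥3 independent experiments.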

[2] = molecular target: T1, 17-beta-hydroxysteroid dehydrogenase type 1 (Homo sapiens); assay: Inhibition of human placental 17beta-HSD1 assessed as conversion of [3H]estrone to [3H]17beta-estradiol at 100 nM; how it was run: as §1
T47C = assay: Stimulation of human […] cell proliferation at 0.1 nM after 8 days by MTT assay; type: functional, cell-based
[3] = molecular target: T2, 17-beta-hydroxysteroid dehydrogenase type 2 (Homo sapiens) (UniProt P37059); assay: Inhibition of human recombinant expressed in Sf9 cells 17beta-HSD2 assessed as conversion of [3H]17beta-estradiol to [3H]estrone at 1 uM
T2 sequence (whole entry): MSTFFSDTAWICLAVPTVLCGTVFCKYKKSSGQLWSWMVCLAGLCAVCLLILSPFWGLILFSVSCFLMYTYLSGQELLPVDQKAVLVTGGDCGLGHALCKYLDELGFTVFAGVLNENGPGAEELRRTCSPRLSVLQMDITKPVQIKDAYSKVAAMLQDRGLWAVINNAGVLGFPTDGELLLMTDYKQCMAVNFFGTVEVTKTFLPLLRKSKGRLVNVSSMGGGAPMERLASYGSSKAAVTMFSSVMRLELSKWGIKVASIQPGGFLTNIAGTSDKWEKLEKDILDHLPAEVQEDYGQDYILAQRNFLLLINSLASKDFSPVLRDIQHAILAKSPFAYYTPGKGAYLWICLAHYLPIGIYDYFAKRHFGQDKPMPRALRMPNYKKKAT
How it was run: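 Microsomes from Sf9 cells infected with baculovirus. Incubated with 30 nM [3H]E2 and 1 mM NAD+ in 20 mM KH2PO4, pH 7.4, for 30 min at room temperature, with 1% DMSO. Stopped with 10% trichloroacetic acid. E1/E2 radioactivity used for conversion; inhibition = 100 − % conversion, from two independent experiments.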

Rattus norvegicus [4] = assay: Tlast in Wistar rat at 10 mg/kg, po; type: ADME, organism-based; set-up: dose 10 mg/kg, route oral; settings: in vivo
How it was run: (§2)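 Four adult male Wistar rats per group given 10 mg/kg orally in labrasol/water (1:1), cassette dosing. Rats were jugular-cannulated under ketamine/xylazine and sampled freely moving at 1, 2, 3, 4, 6, 8, 10 and 24 h. Plasma stored at -20 °C and quantified by HPLC-MS/MS (ESI triple quadrupole).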

[5] = Stimulation of human […] cell proliferation at 100 nM after 8 days by MTT assay relative to 17-beta estradiol; type: functional
[6] = Cmax in Wistar rat at 10 mg/kg, po; type: ADME, organism-based; set-up: dose 10 mg/kg, route oral; settings: in vivo; how it was run: as §2
[7] = AUC (0 to infinity) in Wistar rat at 10 mg/kg, po; type: ADME, organism-based; set-up: dose 10 mg/kg, route oral, time infinity; settings: plasma; how it was run: as §2
[8] = Tmax in Wistar rat at 10 mg/kg, po; type: ADME, organism-based; set-up: dose 10 mg/kg, route oral; settings: in vivo; how it was run: as §2
[9] = Terminal half life in Wistar rat at 10 mg/kg, po; type: ADME, organism-based; set-up: dose 10 mg/kg, route oral; settings: in vivo; how it was run: as §2
Rattus norvegicus [10] = assay: Clast in Wistar rat at 10 mg/kg, po; type: ADME, organism-based; set-up: dose 10 mg/kg, route oral; settings: in vivo; how it was run: as §2
[11] = AUC (0 to tlast) in Wistar rat at 10 mg/kg, po; type: ADME, organism-based; set-up: dose 10 mg/kg, route oral; settings: plasma; how it was run: as §2
[12] = molecular target: T3, 17-beta-hydroxysteroid dehydrogenase type 2 (Homo sapiens, UniProt P37059); assay: Inhibition of human placental 17beta-HSD2 assessed as conversion of [3H]17beta-estradiol to [3H]estrone
T3 sequence (P37059 whole entry): T2 sequence (whole entry)
How it was run: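 Human placental microsomal fraction incubated with NAD+ (1500 µM), test compound and unlabeled plus [3H]E2 (final 500 nM) for 20 min at 37 °C. The reaction was stopped with HgCl2 and extracted with ether. E1 and E2 were separated by HPLC with radioflow detection. Percent conversion was used to derive inhibition. Values are the mean of three determinations; IC50 was measured for selected compounds.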

[13] = molecular target: T4, 17-beta-hydroxysteroid dehydrogenase type 1 (Homo sapiens, UniProt P14061); assay: Inhibition of human placental 17beta-HSD1 assessed as conversion of [3H]estrone to [3H]17beta-estradiol
T4 sequence (P14061 whole entry): T1 sequence (whole entry)

N#Cc1cc(-c2cccc(O)c2)cc2ccc(O)cc12
inhibition [1]: 53%
inhibition [2]: inactive

N#Cc1cc(O)cc2ccc(-c3cccc(O)c3)cc12
inhibition [1]: 99%
inhibition [2]: 73%

Cc1ccc(S(=O)(=O)c2c(O)ccc3cc(-c4cccc(O)c4)ccc23)cc1
inhibition [1]: 75%

C[C@]12CC[C@@H]3c4ccc(O)cc4CC[C@H]3[C@@H]1CC[C@@H]2O
Activity (T47C): Active

CNC(=O)CCc1c(O)ccc2cc(-c3cccc(O)c3)ccc12
inhibition [3]: 36%

O=C(Nc1ccccn1)c1c(O)ccc2cc(-c3cccc(O)c3)ccc12
Activity [1]: inactive
Activity [2]: inactive

Oc1cccc(-c2ccc3cc(O)ccc3c2)c1
tz (Rattus norvegicus [4]): 24 h
Activity [5]: 41%
Cmax [6]: 2230 ng/mL
AUC(0-inf) [7]: 30700 ng·h/mL
Tmax [8]: 6 h
half-life [9]: 4 h
Cz (Rattus norvegicus [10]): 159 ng/mL
AUC(0-t) [11]: 29700 ng·h/mL

O=S(=O)(c1ccccc1)c1c(O)ccc2cc(-c3cccc(O)c3)ccc12
inhibition [1]: 33%

Oc1cccc(-c2ccc3c(Br)c(O)ccc3c2)c1
IC50 [12]: 639 nM
IC50 [13]: 40 nM

O=C(Nc1ncccn1)c1c(O)ccc2cc(-c3cccc(O)c3)ccc12
Activity [1]: inactive
Activity [2]: inactive

Oc1cccc(-c2ccc3c(-c4ccccc4)c(O)ccc3c2)c1
tz (Rattus norvegicus [4]): 24 h
IC50 [13]: 20 nM
Activity [5]: 39%
Cmax [6]: 860 ng/mL
AUC(0-inf) [7]: 12700 ng·h/mL
Tmax [8]: 4 h
half-life [9]: 6 h
Cz (Rattus norvegicus [10]): 115 ng/mL
AUC(0-t) [11]: 11700 ng·h/mL

Cc1nnc(NC(=O)c2c(O)ccc3cc(-c4cccc(O)c4)ccc23)s1
inhibition [1]: 73%
